In ChEMBL document CHEMBL5252546, “Salutaxel, a Conjugate of Docetaxel and a Muramyl Dipeptide (MDP) Analogue, Acts as Multifunctional Prodrug That Inhibits Tumor Growth and Metastasis” (J Med Chem, 2018):
The source made the active and inactive calls. The calls are words filed in the database; no cut-off is given here.

Columns and labels:
[1] = Acute toxicity in Sprague-Dawley rat assessed as maximum tolerated dose at iv administration; type: organism-based; details: in vivo
Outline: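 Acute toxicity after a single intravenous administration. […] In dogs, an approximate lethal dose range was determined.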

[2] = AUC (0-t) in rat at 2 mg/kg,iv measured upto 24 hrs; type: ADME, organism-based; set-up: dose 2 mg/kg, time < 24 hrs, route iv; details: in vivo
Outline: (§1)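 Single iv dose: rats 2, 4 or 8 mg/kg by intravenous injection; Beagle dogs 1, 2 or 4 mg/kg by intravenous infusion. Plasma concentration–time data were analysed by sex and pooled. Reported parameters: Cmax, Tmax, AUC0−t, AUC0−∞, MRT0−∞, t1/2, CL, Vss, given as mean ± SD.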

[3] = Drug metabolism in rat bile assessed as metabolite MDA-205 formation at 4 mg/kg,iv measured after 24 hrs; type: ADME, organism-based; details: in vivo
[4] = tested on: 4T1; test: Antitumor activity against mouse 4T1 cells implanted in BALB/c mouse assessed as decrease in serum TIMP-1 level at 5 mg/kg,iv administrated once per week for 4 weeks by ELISA; type: functional, organism-based
Outline: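 4T1 fat-pad model in BALB/c mice, iv 5–20 mg/kg once weekly for 4 weeks, with vehicle and naive groups; serum MMP9, TIMP-1, IL-6 and S100A9 measured by mouse ELISA kits.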

[5] = tested on: 4T1; test: Antitumor activity against mouse 4T1 cells implanted in BALB/c mouse assessed as decrease in IL-1beta mRNA expression in lung at 20 mg/kg,iv administrated qd for 2 days by qRT-PCR analysis; type: functional, organism-based; details: time 2.0 day
Outline: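 Day 19 after 4T1 implantation, mice randomised into five groups; iv vehicle or 20 mg/kg plus ip C12-iE-DAP (50 μg/mouse) and MDP (100 μg/mouse) once daily for 2 days; killed after 48 h; lung mRNA for MMP8, MMP9, PROK2, S100A8, S100A9 and IL-1β by qPCR; mean ± SEM.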

[6] = Tmax in female Beagle dog at 1 mg/kg,iv measured upto 24 hrs; type: ADME, organism-based, Canis lupus familiaris; details: in vivo
[7] = MRT (0 to infinity) in rat at 8 mg/kg,iv measured upto 24 hrs; type: ADME, organism-based; details: in vivo
[8] = Half life in male Beagle dog at 4 mg/kg,iv measured upto 24 hrs; type: ADME, organism-based, Canis lupus familiaris; details: in vivo
[9] = Drug concentration in rat brain assessed as docetaxel concentration at 4 mg/kg,iv measured after 24 hrs; type: ADME, organism-based; details: in vivo
Outline: (§2)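 Rats received 4 mg/kg iv. Parent drug and released docetaxel were assayed in tissues and plasma from the first sampling at 0.25 h to 24 h. The lower limit of quantitation was 200 ng/g.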

[10] = Chronic toxicity in female Beagle dog at 3 to 18 mg/kg,iv administered once per week for 30 days; type: organism-based, Canis lupus familiaris; details: in vivo, 720 h, dose 3-18 mg/kg, time 30 day
Outline: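 Long-term toxicity: rats given iv 2, 4 or 8 mg/kg and dogs 3, 6 or 18 mg/kg once weekly over 30 days; toxicokinetics recorded; highest non-severely toxic dose determined by sex.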

[11] = tested on: 4T1; test: Synergistic antitumor activity against mouse 4T1 cells xenografted with BALB/c mouse assessed as decrease in tumor weight at 10 mg/kg,iv administrated in combination with doxorubicin once per week for 4 weeks; type: functional, organism-based
[12] = AUC (0-t) in female rat at 8 mg/kg,iv measured upto 24 hrs; type: ADME, organism-based; set-up: dose 8 mg/kg, time < 24 hrs, route iv; details: in vivo; outline: as §1
[13] = Stability in human hepatocyte assessed as compound remaining at 3 uM incubated upto 120 mins; type: ADME, cell-based; details: hepatocytes, 2 h
[14] = Tmax in female Beagle dog at 2 mg/kg,iv measured upto 24 hrs; type: ADME, organism-based, Canis lupus familiaris; details: in vivo
[15] = Drug distribution in rat lung at 4 mg/kg,iv measured by 0.25 hrs; type: ADME, organism-based; details: in vivo; outline: as §2
[16] = Drug metabolism in dog hepatocytes assessed as MDA-205 metabolite formation at 20 uM incubated for 180 mins; type: ADME, cell-based, Canis lupus familiaris, Hepatocyte; details: 3 h
[17] = tested on: 4T1; test: Antitumor activity against mouse 4T1 cells xenografted with BALB/c mouse assessed as inhibition of tumor growth at 5 mg/kg,iv administrated once per week for 4 weeks; type: functional; details: 4T1, 672 h
Outline: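 4T1 cells injected into the mammary fat pad of BALB/c mice; iv saline vehicle or 5, 10 or 20 mg/kg once weekly for 4 weeks; body weight, tumour volume, tumour weight, lung metastatic nodule count and metastasis score recorded; n = 10, mean ± SEM, ANOVA and Student's t test.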

[18] = Toxicity in BALB/c mouse xenografted with human MDA-MB-231 cells assessed as body weight loss at 10 mg/kg,iv administrated once per week for 3 weeks; type: organism-based; details: in vivo, 504 h
[19] = Toxicity in BALB/c mouse xenografted with human NCI-H1975 cells assessed as body weight loss at 10 mg/kg,iv administrated once per week for 3 weeks; type: organism-based; details: in vivo, 504 h
[20] = Toxicity in Beagle dog assessed as erythema at 3 to 18 mg/kg,iv measured upto 24 hrs; type: organism-based, Canis lupus familiaris; details: in vivo, dose 3-18 mg/kg
[21] = AUC (0-t) in female Beagle dog at 1 mg/kg,iv measured upto 24 hrs; type: ADME, organism-based, Canis lupus familiaris; set-up: dose 1 mg/kg, time < 24 hrs, route iv; details: in vivo; outline: as §1
[22] = MRT (0 to infinity) in male rat at 8 mg/kg,iv measured upto 24 hrs; type: ADME, organism-based; details: in vivo
[23] = tested on: 4T1; test: Antitumor activity against mouse 4T1 cells implanted in BALB/c mouse assessed as decrease in spleen MDSC cells at 5 mg/kg,iv measured after 28 days (reference value: 38%); type: functional; set-up: scale not given: the % may be the effect or the level left; details: time 28 day
[24] = Toxicity in BALB/c mouse xenografted with human HCT-116 cells assessed as side effects at 5.7 mg/kg,iv administrated once per week for 3 weeks; type: organism-based; details: in vivo, 504 h
Outline: (§3)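 Nude BALB/c nu/nu mice received subcutaneous human tumour cells into the right flank. Dosing started at mean tumour volume of 100–120 mm3, iv once weekly for 3 weeks; the taxane arm was an equimolar control. Body weight and overt side effects were monitored. Mean ± SEM, n = 8.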

[25] = Toxicity in BALB/c mouse xenografted with human A549/Taxol cells assessed as side effects at 5.7 mg/kg,iv administrated once per week for 3 weeks; type: organism-based, A549/TR; details: in vivo, 504 h; outline: as §3
[26] = tested on: 4T1; test: Antitumor activity against mouse 4T1 cells xenografted with BALB/c mouse assessed as decrease in tumor weight at 5.7 mg/kg,iv administrated once per week for 4 weeks; type: functional, organism-based
Outline: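 4T1 cells injected into mammary fat pads of BALB/c mice. Dosing iv once per week for 4 weeks, saline vehicle; single-agent arms were given alone or with the peptide component (5b or 6). Endpoints were body weight, tumour volume, tumour weight, lung metastatic nodule count and lung metastasis score. Mean ± SEM, n = 10; ANOVA and Student's t test.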

[27] = tested on: 4T1; test: Antitumor activity against mouse 4T1 cells implanted in BALB/c mouse assessed as decrease in tumor MMP9 expression level at 5.7 mg/kg,iv administrated once per week for 4 weeks in presence of MDA-205 by western blot assay; type: functional, organism-based
Outline: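 Tumour-bearing BALB/c mice (4T1 cells into mammary fat pad) given iv saline vehicle or test agents once weekly for 4 weeks. Tumours excised and probed by western blot for MMP9, MMP2 and NOD1, β-actin as loading control. Bands averaged over five mice per group; representative of two independent experiments.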

[28] = Toxicity in BALB/c mouse xenografted with human NCI-H1975 cells assessed as body weight loss at 5.7 mg/kg,iv administrated once per week for 3 weeks; type: organism-based; details: in vivo, 504 h; outline: as §3
[29] = Cmax in mouse plasma implanted with mouse 4T1 cells at 5.7 mg/kg,iv measured upto 72 hrs; type: ADME, organism-based; set-up: dose 5.7 mg/kg, time < 72 hrs, route iv

## CC(=O)O[C@@]12CO[C@@H]1C[C@H](O)[C@@]1(C)C(=O)[C@H](O)C3=C(C)[C@@H](OC(=O)[C@H](OC(=O)CCC(=O)NCCCC[C@H](NC(=O)CC[C@@H](NC(=O)[C@H](C)NC(=O)/C=C/c4ccc(F)cc4Cl)C(N)=O)C(=O)O)[C@@H](NC(=O)OC(C)(C)C)c4ccccc4)C[C@@](O)([C@@H](OC(=O)c4ccccc4)[C@H]21)C3(C)C
[1]
  MTD: 9.4 mg/kg
[2]
  AUC(0-t) at 24 h: 5200 ng·h/mL
[3]
  Drug metabolism: Metabolite_Detected
[4]
  Activity: Active
[5]
  Activity: Active
[6]
  Tmax: 30 min
[7]
  MRT inf: 33.1 min
[8]
  half-life: 36.6 min
[9]
  Drug uptake: Not Active
[10]
  Activity: Non-Toxic
[11]
  Activity: Active
[12]
  AUC(0-t) at 24 h: 39300 ng·h/mL
[13]
  Stability: Stable
[14]
  Tmax: 30 min
[15]
  Drug uptake: Active
[16]
  Drug metabolism: Metabolite_Detected
[17]
  inhibition in vivo at 5 mg/kg: 12%
[18]
  Activity: Non-Toxic
[19]
  Activity: Non-Toxic
[20]
  Activity: Toxic
[21]
  AUC(0-t) at 24 h: 1590 ng·h/mL
[22]
  MRT inf: 37.9 min
[23]
  Activity: 36.2%

## CC(=O)O[C@@]12CO[C@@H]1C[C@H](O)[C@@]1(C)C(=O)[C@H](O)C3=C(C)[C@@H](OC(=O)[C@H](O)[C@@H](NC(=O)OC(C)(C)C)c4ccccc4)C[C@@](O)([C@@H](OC(=O)c4ccccc4)[C@H]21)C3(C)C [DOCETAXEL ANHYDROUS]
[24]
  Activity: Non-Toxic
[25]
  Activity: Non-Toxic
[26]
  Activity: Active
[27]
  Activity: inactive
[28]
  Activity: Non-Toxic
[29]
  Cmax: 8.09 µM
